Measured values taken from ChEMBL document CHEMBL4041524, “Synthesis and Characterization of a Novel γ-Aminobutyric Acid Type A (GABAA) Receptor Ligand That Combines Outstanding Metabolic Stability, Pharmacokinetics, and Anxiolytic Efficacy” (J Med Chem, 2016).
The source made the active and inactive calls. The rule behind the calls is not given here.

Assays:
Liver [1] = assay: Metabolic stability in human liver microsomes assessed as compound remaining at 4 uM measured after 30 mins in presence of NADPH by LC-MS/MS analysis; format: ADME, microsome; settings: 0.5 h
Summary of the method: (§1)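 Human, mouse or rat liver microsomes were incubated with compound at 4 μM final for 30 min at 37 °C (n = 1). Percent of parent remaining was quantified by LC-MS/MS.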

Liver [2] = assay: Metabolic stability in mouse liver microsomes assessed as compound remaining at 4 uM measured after 30 mins in presence of NADPH by LC-MS/MS analysis; format: ADME, microsome; settings: 0.5 h; summary of the method: as §1
Liver [3] = assay: Metabolic stability in rat liver microsomes assessed as compound remaining at 4 uM measured after 30 mins in presence of NADPH by LC-MS/MS analysis; format: ADME, microsome; settings: 0.5 h; summary of the method: as §1
[4] = Total plasma concentration in Sprague-Dawley rat at 10 mg/kg, po measured after 60 mins by LC-MS/MS analysis; format: ADME, organism-based
Summary of the method: (§2)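 Sprague-Dawley rats (n = 3 per time point) were given 10 mg/kg p.o. Total plasma concentrations were taken at 15, 30, 60 and 120 min. Brain levels of the dosed ligand and of the carboxylic acid metabolite were taken at 60 or 120 min.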

[5] = Drug uptake in Sprague-Dawley rat brain at 10 mg/kg, po measured after 60 mins by LC-MS/MS analysis; format: ADME, organism-based; settings: read-out: Drug uptake; summary of the method: as §2
Mus musculus = assay: Anxiolytic-like activity in Swiss Webster mouse marble burying model of anxiety assessed as suppression of marble burying activity at 30 mg/kg, ip administered 30 mins prior to test relative to vehicle-control; format: functional, organism-based
Summary of the method: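 Male NIH Swiss Webster mice (n = 10) received vehicle or compound at 10 or 30 mg/kg i.p. 30 min before marble burying testing. Sedation-like behaviour was noted by observation. Analysis was ANOVA with Dunnett's test vs vehicle.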

[6] = biological target: T1, GABA-A receptor; alpha-3/beta-3/gamma-2 (Homo sapiens) (UniProt P18507+P28472+P34903); assay: Modulation of recombinant GABA alpha3beta3gamma2 receptor (unknown origin) expressed in Xenopus laevis oocytes assessed as change in GABA-induced EC(3 to 6) current at 100 nM by two-electrode voltage clamp assay; format: cell-based
Summary of the method: (§3)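 Xenopus laevis oocytes expressing α1, α2, α3 or α5 β3γ2 GABAARs were recorded by two-electrode voltage clamp. Modulation of the GABA EC3-6 current (taken as 100%) was tested at 100 nM, 1 μM and 10 μM in the same cells. Values are mean ± SEM, n = 3–4.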

[7] = biological target: T2, GABA-A receptor; alpha-1/beta-3/gamma-2 (Homo sapiens) (UniProt P14867+P18507+P28472); assay: Modulation of recombinant GABA alpha1beta3gamma2 receptor (unknown origin) expressed in Xenopus laevis oocytes assessed as change in GABA-induced EC(3 to 6) current at 10 uM by two-electrode voltage clamp assay; format: cell-based; summary of the method: as §3
[8] = biological target: GABA-A receptor; alpha-2/beta-3/gamma-2 (Homo sapiens) (UniProt P18507+P28472+P47869); assay: Modulation of recombinant GABA alpha2beta3gamma2 receptor (unknown origin) expressed in Xenopus laevis oocytes assessed as change in GABA-induced EC(3 to 6) current at 10 uM by two-electrode voltage clamp assay; format: cell-based; summary of the method: as §3
[9] = Clearance in femoral artery/vein cannulated Sprague-Dawley rat at 1 mg/kg, iv administered […] as single dose by LC-MS/MS analysis; format: ADME, organism-based; settings: in vivo
Summary of the method: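 Male Sprague-Dawley rats (n = 3 per time point) were dosed 1 mg/kg i.v. or 10 mg/kg i.p. Plasma concentrations were measured at set time points. Clearance, Vdss and T½ came from the i.v. arm, and AUC, Cmax and Tmax from the i.p. arm.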

[10] = Volume of distribution at steady state in femoral artery/vein cannulated Sprague-Dawley rat at 1 mg/kg, iv administered […] as single dose by LC-MS/MS analysis; format: ADME, organism-based; settings: in vivo, read-out: Vdss
Summary of the method: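 Male Sprague-Dawley rats (n = 3 per time point) were dosed i.v. at 1 mg/kg. Plasma concentrations were measured at set time points, and Vdss was taken from the plasma concentration–time profile.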

Brain = assay: Fraction unbound in rat brain by equilibrium dialysis method; format: ADME, tissue-based
Summary of the method: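 Fraction unbound was determined in vitro by equilibrium dialysis with rat plasma protein and rat brain.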

[11] = Drug uptake in Sprague-Dawley rat brain at 10 mg/kg, ip measured after 4 hrs; format: ADME, organism-based; settings: read-out: Drug uptake
Summary of the method: (§4)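 Rats were given 10 mg/kg i.p. (n = 3), and total plasma and brain concentrations were measured at 4 h. Unbound concentrations were calculated as Fu × total concentration, and Kp,uu = Cu,brain/Cu,plasma.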

[12] = Ratio of unbound concentration in Sprague-Dawley rat brain to plasma at 10 mg/kg, ip measured after 4 hrs; format: ADME, organism-based; summary of the method: as §4
Rattus norvegicus [13] = assay: Anxiolytic like activity in water-deprived Sprague-Dawley rat assessed as increase in water drinking time during punished period at 30 mg/kg, po administered 30 prior to testing by Vogel conflict test relative to vehicle control; format: functional
Summary of the method: (§5)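 Water-deprived male Sprague-Dawley rats (n = 6–8) drank during unpunished and punished periods, with licking suppressed by mild shock in punished periods. Compounds were given 30 min before testing. Analysis was ANOVA with Dunnett's test.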

Rattus norvegicus [14] = assay: Anxiolytic like activity in water-deprived Sprague-Dawley rat assessed as increase in water drinking time during punished period at 20 mg/kg, po administered 30 mins prior to testing by Vogel conflict test relative to control; format: functional; summary of the method: as §5
Rattus norvegicus [15] = assay: Anxiolytic like activity in water-deprived Sprague-Dawley rat assessed as increase in water drinking time during punished period at 60 mg/kg, po administered 30 mins prior to testing by Vogel conflict test relative to control; format: functional; summary of the method: as §5
Rattus norvegicus [16] = assay: Toxicity in water-deprived Sprague-Dawley rat assessed as effect on water drinking time during nonpunished period up to 60 mg/kg, po administered 30 mins prior to testing; format: organism-based; settings: in vivo, 0.5 h
[17] = biological target: T2, GABA-A receptor; alpha-1/beta-3/gamma-2 (Homo sapiens); assay: Modulation of recombinant GABA alpha1beta3gamma2 receptor (unknown origin) expressed in Xenopus laevis oocytes assessed as change in GABA-induced EC(3 to 6) current by two-electrode voltage clamp assay; format: cell-based; summary of the method: as §3
[18] = biological target: T1, GABA-A receptor; alpha-3/beta-3/gamma-2 (Homo sapiens); assay: Modulation of recombinant GABA alpha3beta3gamma2 receptor (unknown origin) expressed in Xenopus laevis oocytes assessed as change in GABA-induced EC(3 to 6) current by two-electrode voltage clamp assay; format: cell-based; summary of the method: as §3
[19] = biological target: GABA-A receptor; alpha-5/beta-3/gamma-2 (Homo sapiens) (UniProt P18507+P28472+P31644); assay: Modulation of recombinant GABA alpha5beta3gamma2 receptor (unknown origin) expressed in Xenopus laevis oocytes assessed as change in GABA-induced EC(3 to 6) current by two-electrode voltage clamp assay; format: cell-based; summary of the method: as §3

Q: For C#Cc1ccc2c(c1)C(c1ccccn1)=NCc1c(-c3cnco3)ncn1-2, which Stability (Liver [1]) is on record?
A: 91%

Q: And the Stability (Liver [2])?
A: 90%

Q: And the Stability (Liver [3])?
A: 90%

Q: What about the concentration at 1 h [4] of the same compound?
A: 3.91 µM

Q: What about the concentration at 1 h [5] of the same compound?
A: 3.64 µM

Q: What about the Activity (Mus musculus) of the same compound?
A: Active

Q: What about the Activity [6] of the same compound?
A: 109%

Q: What about the Activity [7] of the same compound?
A: 232%

Q: And the Activity [8]?
A: 258%

Q: What about the clearance [9] of the same compound?
A: 21.7 mL/min/kg

Q: What about the Vd [10] of the same compound?
A: 1.4 L/kg

Q: What about the Fu (Brain) of the same compound?
A: 17.7%

Q: And the concentration at 4 h [11]?
A: 2.05 µM

Q: And the “K(p,uu,brain)” value [12]?
A: 0.66

Q: And the Activity (Rattus norvegicus [13])?
A: 220%

Q: What about the Activity (Rattus norvegicus [14]) of the same compound?
A: 330%

Q: What about the Activity (Rattus norvegicus [15]) of the same compound?
A: 200%

Q: And the Activity (Rattus norvegicus [16])?
A: Non-Toxic

Q: And the Activity [17]?
A: Dose-dependent effect

Q: What about the Activity [18] of the same compound?
A: Dose-dependent effect

Q: And the Activity [19]?
A: Dose-dependent effect
